The text below walks through data of ChEMBL document CHEMBL2034883, “Asperjinone, a nor-neolignan, and terrein, a suppressor of ABCG2-expressing breast cancer cells, from thermophilic Aspergillus terreus” (J Nat Prod, 2012).

Calls of active or inactive are those of the source. The rule behind the calls is not given here.

In assay [1] the test system is MCF7. Kind of assay: Cytotoxicity against human MCF7 cells at 100 uM after 96 hrs by MTT assay. Format: functional, cell-based.
For assay [2], the system named is MCF7. Kind of assay: Cytotoxicity against human MCF7 cells assessed as suppression of SP-positive cells at 10 uM after 90 mins by Hoechst staining-based FACS analysis (reference value: 2.71%). Format: functional. A general note: A flow cytometer gives signals particle by particle.
The subject of assay [3] is MCF7. Kind of assay: Induction of apoptosis in human MCF7 cells assessed as viable cells at 10 nM after 96 hrs by annexinV/propidium iodide staining-based flow cytometric analysis (reference value: 89 %). The settings on record: MCF7, 96 h, read-out: Activity. Format: functional.
The subject of assay [4] is MCF7. Kind of assay: Induction of apoptosis in human MCF7 cells assessed as late apoptotic cells at 10 nM after 96 hrs by annexinV/propidium iodide staining-based flow cytometric analysis (reference value: 5.02 %). Format: functional.
In assay [5] the test system is MCF7. Kind of assay: Induction of apoptosis in human MCF7 cells assessed as necrotic cells at 10 nM after 96 hrs by annexinV/propidium iodide staining-based flow cytometric analysis (reference value: 2.89 %). Format: functional.
For assay [6], the system named is MCF7. Kind of assay: Cytotoxicity against human MCF7 cells assessed as suppression of SP-positive cells at 10 nM after 90 mins by Hoechst staining-based FACS analysis (reference value: 2.71%). Format: functional. In a few lines: (§1)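 Side-population assay. MCF-7 cells (1 × 10^6) trypsinized, washed three times in PBS and resuspended in HBSS with 2% FBS and 10 mM HEPES. Incubated with Hoechst 33342 (5 μg/mL) at 37 °C for 90 min with or without compound (1 or 10 nM). FTC (10 μM) used as control. SP fraction gated by flow cytometry. At least three independent experiments.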

In assay [7] the test system is MCF7. Kind of assay: Cytotoxicity against human MCF7 cells assessed as suppression of SP-positive cells at 1 nM after 90 mins by Hoechst staining-based FACS analysis (reference value: 2.71%). Format: functional. In a few lines: as §1
The test system of assay [8] is MCF7. Kind of assay: Induction of apoptosis in human MCF7 cells assessed as early apoptotic cells at 10 nM after 96 hrs by annexinV/propidium iodide staining-based flow cytometric analysis (reference value: 3.05 %). Format: functional.
For assay [9], the system named is MCF7. Kind of assay: Cytotoxicity against ABCG2-positive human MCF7 cells after 96 hrs by Western blot analysis. The settings on record: in the assay text read “FACS analysis” for “Western blot analysis”. Format: functional, cell-based. In a few lines:
(§2)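 ABCG2+ subpopulation counted by flow cytometry. MCF-7 cells (2.0 × 10^4) treated 96 h, trypsinized, washed in PBS and resuspended in HBSS with 2% FBS and 10 mM HEPES (10^6/100 μL). Labelled with anti-ABCG2 (5D3) for 30 min, then PE anti-mouse IgG for 15 min. PI (2 μg/mL) added to exclude dead cells. Total ABCG2+ cell number reported as mean ± SD of at least three independent experiments.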

Assay [10] relates to MCF7. Kind of assay: Induction of apoptosis in human MCF7 cells assessed as PARP cleavage at 1 nM after 96 hrs by Western blot analysis. Format: functional, cell-based. In a few lines: (§3)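 MCF-7 cells (2.0 × 10^5) exposed to 1 nM for 24, 48, 72 and 96 h; 10 nM paclitaxel as control. Lysed in RIPA (pH 8) with protease and phosphatase inhibitors; 40 μg protein per lane run on 10% SDS-PAGE and transferred to PVDF. Blocked in 5% milk/TBST 1 h; primary antibody overnight at 4 °C. Anti-ABCG2 1:100, anti-PARP and anti-caspase-7 each 1:1000. ECL detection.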
For orientation: Immunoblotting shows a protein as a band on a membrane.

The test system of assay [11] is MCF7. Kind of assay: Cytotoxicity against ABCG2-positive human MCF7 cells at 1 nM after 96 hrs by Western blot analysis. Format: functional, cell-based. The following applies: in the assay text read “FACS analysis” for “Western blot analysis”. In a few lines: as §2
The test system of assay [12] is MCF7. Kind of assay: Cytotoxicity against ABCG2-positive human MCF7 cells at 10 nM after 96 hrs by Western blot analysis. Format: functional, cell-based. The following applies: in the assay text read “FACS analysis” for “Western blot analysis”. In a few lines: as §2
Another assay has as its system HepG2. Kind of assay: Cytotoxicity against human HepG2 cells after 96 hrs by MTT assay. Format: functional, cell-based. The following applies: HepG2, 96 h. (Formazan colour is commonly taken as a measure of viable cells.)
The subject of assay [13] is MCF7. Kind of assay: Inhibition of PI3K-mediated Akt phosphorylation at Ser473 in human MCF7 cells at 1 nM after 6 hrs by Western blot analysis. Format: cell-based. In a few lines:
(§4)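 MCF-7 cells (2.0 × 10^5) exposed to 1 nM for 1, 3 and 6 h; 10 μM LY294002 as positive control. RIPA lysates, 40 μg per lane, 10% SDS-PAGE and PVDF transfer. Probed overnight at 4 °C with anti-Akt and anti-phospho-Akt Ser473 (1:1000 each), with β-actin (1:10000) as loading control. ECL detection.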

For assay [14], the system named is MCF7. Kind of assay: Induction of apoptosis in human MCF7 cells assessed as necrotic cells at 1 nM after 96 hrs by annexinV/propidium iodide staining-based flow cytometric analysis (reference value: 2.89 %). Format: functional.
Assay [15] concerns MCF7. Kind of assay: Cytotoxicity against human MCF7 cells after 48 hrs by MTT assay. The settings on record: MCF7, 48 h.
Assay [16] concerns MCF7. Kind of assay: Down regulation of Akt expression in human MCF7 cells at 1 nM after 6 hrs by Western blot analysis. Format: functional, cell-based. In a few lines: as §4
The subject of assay [17] is MCF7. Kind of assay: Induction of apoptosis in human MCF7 cells assessed as early apoptotic cells at 1 nM after 96 hrs by annexinV/propidium iodide staining-based flow cytometric analysis (reference value: 3.05 %). Format: functional.
Assay [18] concerns MCF7. Kind of assay: Growth inhibition of human MCF7 cells at 1 nM after 96 hrs by MTT assay. Format: functional. The following applies: MCF7, 96 h, read-out: GI.
Assay [19] has as its system MCF7. Kind of assay: Induction of apoptosis in human MCF7 cells assessed as late apoptotic cells at 1 nM after 96 hrs by annexinV/propidium iodide staining-based flow cytometric analysis (reference value: 5.02 %). Format: functional.
Another assay has as its system PANC-1. Kind of assay: Cytotoxicity against human PANC1 cells after 96 hrs by MTT assay. Format: functional, cell-based. The settings on record: PANC-1, 96 h.
Assay [20] deals with MCF7. Kind of assay: Down regulation of ABCG2 expression in human MCF7 cells at 1 nM after 96 hrs by Western blot analysis.
The test system of assay [21] is MCF7. Kind of assay: Induction of apoptosis in human MCF7 cells assessed as viable cells at 1 nM after 96 hrs by annexinV/propidium iodide staining-based flow cytometric analysis (reference value: 89 %). The following applies: MCF7, 96 h, read-out: Activity. Format: functional.
For assay [22], the system named is MCF7. Kind of assay: Down regulation of ABCG2 expression in human MCF7 cells at 1 nM after 96 hrs by Western blot analysis. Format: functional, cell-based. In a few lines: as §3
Assay [23] has as its system MCF7. Kind of assay: Induction of apoptosis in human MCF7 cells assessed as caspase 7 cleavage at 1 nM after 96 hrs by Western blot analysis. Format: functional, cell-based. In a few lines:
as §3

Take `CC1(C)OC1Cc1cc(CC2=C(c3ccc(O)cc3)C(=O)OC2=O)ccc1O` (configuration not stated): the result in the assay on MCF7 [1] was inactive.

For `COC(=O)[C@@]1(Cc2ccc(O)c(CC=C(C)C)c2)OC(=O)C(O)=C1c1ccc(O)cc1`, the outcome in the assay on MCF7 [1] was inactive.

As to `COC(=O)[C@]1(Cc2ccc3c(c2)C[C@H](C(C)(C)O)O3)OC(=O)C(O)=C1c1ccc(O)cc1`, the result with MCF7 [1] was inactive.

Turning to `COC(=O)[C@]1(Cc2ccc3c(c2)C[C@H](O)C(C)(C)O3)OC(=O)C(O)=C1c1ccc(O)cc1`, the result in the assay with MCF7 [1] was inactive.

Turning to `COC(=O)c1cc(O)cc(OC)c1C(=O)c1c(O)c(Cl)c(C)c(Cl)c1O`, in the assay with MCF7 [1], the result was inactive.

Regarding `COC(=O)c1cc(O)cc(OC)c1Oc1c(Cl)c(C)c(Cl)c(O)c1C(=O)O`, the result in the assay with MCF7 [1] was inactive.

For `COC(=O)c1cc(O)cc(OC)c1Oc1c(Cl)c(C)c(Cl)c(O)c1C(=O)OC`, the outcome with MCF7 [1] was inactive.

Take `COC(=O)c1cc(O)cc(OC)c1Oc1cc(C)cc(O)c1C(=O)O`: the result in the assay on MCF7 [1] was inactive.

For `COc1cc(COC(C)=O)cc2c1C(=O)c1c(O)cc(O)cc1C2=O`, the outcome with MCF7 [1] was inactive.

Regarding `COc1cc(O)cc(C(=O)O)c1C(=O)c1c(O)c(Cl)c(C)c(Cl)c1O`, the outcome with MCF7 [1] was inactive.

For `COc1cc(O)cc2c1C(=O)c1c(O)cc(C)cc1C2=O`, the outcome in the assay on MCF7 [1] was inactive.

As for `COc1ccc2c3c([nH]c2c1)[C@H](C=C(C)C)N1C(=O)[C@@H]2CCCN2C(=O)[C@@H]1C3` [FUMITREMORGIN], in the assay with MCF7 [2], the Activity worked out at 0.81%.

Turning to `CC(=O)O[C@H]1C(=O)[C@@]2(C)[C@H]([C@H](OC(=O)c3ccccc3)[C@]3(O)C[C@H](OC(=O)[C@H](O)[C@@H](NC(=O)c4ccccc4)c4ccccc4)C(C)=C1C3(C)C)[C@]1(OC(C)=O)CO[C@@H]1C[C@@H]2O` [PACLITAXEL], the viability at 0.01 µM with MCF7 [3] is 72.1%. For the same compound, the Activity in the assay with MCF7 [4] is 9.34%; with MCF7 [5] it was 2.91%; in the assay with MCF7 [6], 1.65%; in the assay on MCF7 [7], 1.71%; in the assay on MCF7 [8] it was 15.6%; in the assay on MCF7 [9] it was “Dose-dependent effect”.

As to `C/C=C/C1=CC(=O)[C@@H](O)[C@@H]1O` [TERREIN], the result in the assay on MCF7 [10], in the assay on MCF7 [11], in the assay with MCF7 [12], in the assay with MCF7 [16], in the assay on MCF7 [20] and with MCF7 [22] was Active. In the assay with MCF7 [23], the outcome was Active. Further, the viability at 0.01 µM in the assay on MCF7 [3] turned out to be 65.6%. Besides, the IC50 in the assay with HepG2 was determined as 66.8 nM; in the assay with MCF7 [15] it was 1.1 nM; in the assay on PANC-1, 9800 nM. In addition, the inhibition entry in the assay on MCF7 [13] is “Active”. The Activity in the assay on MCF7 [14] was determined as 1.89%; with MCF7 [4], 7.92%; with MCF7 [17], 29.6%; with MCF7 [19], 8.89%; in the assay with MCF7 [5] it was 2.48%; in the assay with MCF7 [6], 0.89%. The Activity with MCF7 [7] was 0.77%; in the assay with MCF7 [8], 24%; in the assay on MCF7 [9] it was “Dose-dependent effect”. In addition, the inhibition of growth at 0.001 µM in the assay with MCF7 [18] is 70%. The viability at 0.001 µM with MCF7 [21] amounted to 59.7%.

As a reminder, the IC50 is the midpoint of a concentration-inhibition curve.
